The source of these data is ChEMBL document CHEMBL2434872, “Modulation of A2B adenosine receptor by 1-Benzyl-3-ketoindole derivatives” (Eur J Med Chem, 2013).

Assay [1] concerns the target Adenosine receptor A2a (Homo sapiens, UniProt P29274). Put plainly: Displacement of [3H]NECA from human adenosine A2A receptor expressed in CHO cell membrane after 90 mins. The format is cell membranes.
The target of assay [2] is T1, Adenosine receptor A1 (Homo sapiens, UniProt P30542).
T1 sequence (P30542 whole entry): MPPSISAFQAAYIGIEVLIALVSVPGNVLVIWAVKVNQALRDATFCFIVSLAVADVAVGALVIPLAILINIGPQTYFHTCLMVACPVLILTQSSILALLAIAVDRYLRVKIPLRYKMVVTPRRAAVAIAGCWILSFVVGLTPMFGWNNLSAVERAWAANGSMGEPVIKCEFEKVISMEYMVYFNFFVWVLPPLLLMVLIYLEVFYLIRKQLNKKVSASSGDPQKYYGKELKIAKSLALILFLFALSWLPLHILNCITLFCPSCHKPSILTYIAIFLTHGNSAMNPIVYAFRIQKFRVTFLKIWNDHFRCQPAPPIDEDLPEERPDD
The assay is described as follows: Displacement of [3H]DPCPX from human adenosine A1 receptor expressed in CHO cell membrane after 180 mins. The assay is classed as cell membranes. On the technique in general: Displacement assays read how much labelled ligand stays bound in the presence of the test substance.

The target of assay [3] is T2, Adenosine receptor A3 (Homo sapiens, UniProt P0DMS8).
T2 sequence (P0DMS8 whole entry): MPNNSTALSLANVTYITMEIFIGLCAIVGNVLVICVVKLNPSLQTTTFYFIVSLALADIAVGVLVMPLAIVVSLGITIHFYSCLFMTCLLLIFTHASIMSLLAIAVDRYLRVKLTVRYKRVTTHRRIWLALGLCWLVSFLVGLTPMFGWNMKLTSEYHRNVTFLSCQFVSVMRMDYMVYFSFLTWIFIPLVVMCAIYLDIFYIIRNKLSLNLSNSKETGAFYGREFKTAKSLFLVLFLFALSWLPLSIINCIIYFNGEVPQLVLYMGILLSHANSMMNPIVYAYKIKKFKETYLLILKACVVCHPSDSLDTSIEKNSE
The assay is described as follows: Displacement of [125I]AB-MECA from human adenosine A3 receptor expressed in CHO cell membrane after 90 mins. The format is cell membranes.

The subject of assay [4] is CHO. The assay is described as follows: Effect on cAMP production in adenosine receptor-deficient wild type CHO cells. The format is functional, cell-based. The note with it: Cricetulus griseus. On the technique in general: Changes in cAMP serve as a functional read-out for many G protein-coupled receptors.
Assay [5] has as its target T1, Adenosine receptor A1. Put plainly: (§1) Antagonist activity at human recombinant adenosine A1 receptor expressed in CHO cells assessed as inhibition of NECA-mediated reduction of intracellular [3H]-cAMP accumulation incubated for 15 mins prior to NECA induction measured after 30 mins by liquid scintillation spectrometric analysis in presence of forskolin. The assay is classed as functional, cell-based. In outline: (§2)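 CHO cells stably expressing human A1 receptor were plated for 24 h, then preincubated 15 min at 37 °C in DMEM with ADA (1 U/mL) and Ro20-1724 (20 µM). Compound (1 nM–10 µM) was added for 15 min, then 10 nM NECA with 1 µM forskolin for 15 min. Lysis was in 0.4 N HCl. cAMP was measured by [3H]cAMP competition with bovine adrenal binding protein, as % of forskolin level. IC50 from ≥3 experiments, duplicates.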

In assay [6] the target is T3, Adenosine receptor A1 (Homo sapiens) (UniProt P30542).
T3 sequence (whole entry): T1 sequence (P30542 whole entry)
The assay is described as §1. The format is functional, cell-based. In outline: as §2

Molecules are shown by their SMILES. Calls of active or inactive are those of the source. The rule behind the calls is not given here.

The Ki is the equilibrium dissociation constant of an inhibitor or competing ligand from its target. The low end stands for higher affinity, the high end for lower affinity. A word on the IC50: it is the concentration needed to halve the response being measured.

Sequence of Adenosine receptor A2a (P29274 whole entry): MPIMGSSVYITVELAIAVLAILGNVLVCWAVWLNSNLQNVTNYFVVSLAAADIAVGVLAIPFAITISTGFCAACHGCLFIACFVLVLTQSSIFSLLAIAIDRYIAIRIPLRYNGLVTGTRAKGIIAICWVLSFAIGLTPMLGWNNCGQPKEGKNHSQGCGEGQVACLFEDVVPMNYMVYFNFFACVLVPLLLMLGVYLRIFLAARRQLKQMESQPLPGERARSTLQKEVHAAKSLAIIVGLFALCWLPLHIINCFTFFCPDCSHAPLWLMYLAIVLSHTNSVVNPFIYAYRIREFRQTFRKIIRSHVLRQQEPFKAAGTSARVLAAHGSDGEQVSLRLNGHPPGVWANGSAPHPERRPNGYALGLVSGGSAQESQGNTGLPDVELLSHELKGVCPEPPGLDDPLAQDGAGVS

`O=C(C(=O)c1cn(Cc2ccccc2)c2ccccc12)c1cccs1`: the Ki was > 10 µM in assay [1], > 10 µM in assay [2] and > 1 µM in assay [3]. Also, the result in assay [4] was inactive.

`O=C(C(=O)c1cn(Cc2ccccc2)c2ccccc12)c1ccco1`: the Ki in assay [1] was > 10 µM; in assay [2], 0.343 µM; in assay [3], > 1 µM. Further, in assay [5], the IC50 came out at 0.291 µM. Besides, in assay [6], the inhibition result is “Dose-dependent effect”. Besides, the result in assay [4] was inactive.

As to `O=C(Nc1ccccc1)C(=O)c1cn(Cc2ccccc2)c2ccccc12`, the Ki in assay [1] is > 10 µM; in assay [2], > 10 µM; in assay [3], > 1 µM. Moreover, in assay [4], the result was inactive.

Regarding `O=C(Nc1ccccc1)c1cn(Cc2ccccc2)c2ccccc12`, the Ki in assay [1] is > 10 µM; in assay [2], > 10 µM; in assay [3], > 1 µM. The outcome in assay [4] was inactive.

Take `O=C(NCc1ccccc1)C(=O)c1cn(Cc2ccccc2)c2ccccc12`: in assay [4], the outcome was inactive.

In the case of `O=C(C(=O)c1cn(Cc2ccccc2)c2ccccc12)c1ccccc1`, the Ki is > 10 µM in assay [1], 0.162 µM in assay [2] and > 1 µM in assay [3]. Also, in assay [5], the half-inhibitory concentration (IC50) was 0.404 µM. For the same compound, the inhibition entry in assay [6] is “Dose-dependent effect”. In addition, the result in assay [4] was inactive.

Turning to `O=C(NCc1ccccc1)c1cn(Cc2ccccc2)c2ccccc12`, the figures for the Ki in assay [1], in assay [2] and in assay [3] were > 10 µM, > 10 µM and > 1 µM, respectively. Besides, the result in assay [4] was inactive.
